From ChEMBL document CHEMBL1131636, “Conformationally constrained analogues of the muscarinic agonist 3-(4-(methylthio)-1,2,5-thiadiazol-3-yl)-1,2,5,6-tetrahydro-1-methylpyr idine. Synthesis, receptor affinity, and antinociceptive activity” (J Med Chem, 1998) come the findings set out here.

Experiment [1] deals with Mus musculus. Put plainly: In vivo antinociceptive activity was measured using mouse grid shock (MGS) assay in mice upon subcutaneous administration. It counts as functional. The conditions noted are these: sc. An outline of the steps:
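Mice dosed sc by body weight, then shocked via stainless steel grid floor 30 min later. Vocalization detected acoustically. Percent increase in latency = (postdrug − predrug)/(cutoff − predrug) × 100 per animal, averaged per dose. Ten mice per dose and for controls. ED50 derived.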

Experiment [2] relates to Mus musculus. Put plainly: Compound was tested for its ability to induce salivation in mice upon subcutaneous administration. It counts as functional. The conditions noted are these: sc. Summed up: (§1)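 Mice dosed sc, scored just before the 30-min postdrug grid-shock test. Salivation or tremor rated 0–3 per animal. Scores multiplied by number of mice, summed per group (n = 10), and expressed as % of maximum sum (30). ED50 derived.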

Experiment [3] has as its target T1, Muscarinic acetylcholine receptor M4 (Homo sapiens, UniProt P08173).
T1 sequence (P08173 whole entry): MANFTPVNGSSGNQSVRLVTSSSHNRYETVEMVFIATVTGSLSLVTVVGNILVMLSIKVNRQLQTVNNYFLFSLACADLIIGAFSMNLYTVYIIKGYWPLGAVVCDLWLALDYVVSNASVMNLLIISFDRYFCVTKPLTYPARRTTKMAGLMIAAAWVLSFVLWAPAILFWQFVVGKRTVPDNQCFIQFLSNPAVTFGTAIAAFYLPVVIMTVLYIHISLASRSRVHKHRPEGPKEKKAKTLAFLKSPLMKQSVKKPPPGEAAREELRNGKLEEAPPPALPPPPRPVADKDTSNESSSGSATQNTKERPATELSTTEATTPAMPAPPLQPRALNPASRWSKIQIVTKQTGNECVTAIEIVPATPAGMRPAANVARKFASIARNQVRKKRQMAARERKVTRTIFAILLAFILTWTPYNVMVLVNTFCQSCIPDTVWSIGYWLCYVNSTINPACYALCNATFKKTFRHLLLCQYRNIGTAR
Put plainly: Compound was evaluated for its ability to displace [3H]- N-methyl-scopolamine ([3H]-NMS) binding to cloned CHO cell lines expressing Muscarinic acetylcholine receptor M4. It counts as cell-based.

Experiment [4] addresses T2, Muscarinic acetylcholine receptor M1 (Homo sapiens, UniProt P11229).
T2 sequence (P11229 whole entry): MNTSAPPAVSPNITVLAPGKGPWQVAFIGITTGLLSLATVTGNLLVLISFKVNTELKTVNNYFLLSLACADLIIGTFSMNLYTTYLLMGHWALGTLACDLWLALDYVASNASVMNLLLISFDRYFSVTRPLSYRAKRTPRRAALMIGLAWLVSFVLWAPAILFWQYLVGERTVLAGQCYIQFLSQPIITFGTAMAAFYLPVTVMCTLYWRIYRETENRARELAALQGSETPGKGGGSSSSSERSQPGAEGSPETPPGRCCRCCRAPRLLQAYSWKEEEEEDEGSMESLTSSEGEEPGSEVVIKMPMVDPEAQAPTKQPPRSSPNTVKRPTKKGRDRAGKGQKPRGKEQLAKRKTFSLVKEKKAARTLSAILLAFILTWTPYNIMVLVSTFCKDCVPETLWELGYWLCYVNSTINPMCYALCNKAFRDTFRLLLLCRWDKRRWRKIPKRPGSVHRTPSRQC
Briefly: (§2) Compound was evaluated for its ability to displace [3H]N-methylscopolamine ([3H]NMS) binding to cloned CHO cell lines expressing Muscarinic acetylcholine receptor M1. It counts as cell-based.

For experiment [5], the target named is Muscarinic acetylcholine receptor M3 (Homo sapiens, UniProt P20309). Briefly: Compound was evaluated for its ability to displace [3H]N-methylscopolamine ([3H]NMS) binding to cloned CHO cell lines expressing Muscarinic acetylcholine receptor M3. It counts as cell-based.
The target of experiment [6] is T3, Muscarinic acetylcholine receptor M5 (Homo sapiens, UniProt P08912).
T3 sequence (P08912 whole entry): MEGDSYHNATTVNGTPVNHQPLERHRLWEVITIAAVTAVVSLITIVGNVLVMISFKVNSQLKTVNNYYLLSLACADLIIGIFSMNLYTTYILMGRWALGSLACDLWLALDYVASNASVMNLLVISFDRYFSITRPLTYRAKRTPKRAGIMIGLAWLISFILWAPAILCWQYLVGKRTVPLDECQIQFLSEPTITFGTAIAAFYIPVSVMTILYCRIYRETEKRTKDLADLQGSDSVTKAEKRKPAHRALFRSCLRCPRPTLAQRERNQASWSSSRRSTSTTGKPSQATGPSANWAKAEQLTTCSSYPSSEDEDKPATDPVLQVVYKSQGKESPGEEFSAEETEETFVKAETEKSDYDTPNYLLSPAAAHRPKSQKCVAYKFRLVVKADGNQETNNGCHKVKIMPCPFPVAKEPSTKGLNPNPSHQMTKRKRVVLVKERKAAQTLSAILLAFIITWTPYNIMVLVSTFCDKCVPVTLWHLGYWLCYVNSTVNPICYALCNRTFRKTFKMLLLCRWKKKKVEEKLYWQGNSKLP
Briefly: Compound was evaluated for its ability to displace [3H]- N-methyl-scopolamine ([3H]NMS) binding to cloned CHO cell lines expressing Muscarinic acetylcholine receptor M5. The format is cell-based.

In experiment [7] the target is T4, Muscarinic acetylcholine receptor M2 (Homo sapiens, UniProt P08172).
T4 sequence (P08172 whole entry): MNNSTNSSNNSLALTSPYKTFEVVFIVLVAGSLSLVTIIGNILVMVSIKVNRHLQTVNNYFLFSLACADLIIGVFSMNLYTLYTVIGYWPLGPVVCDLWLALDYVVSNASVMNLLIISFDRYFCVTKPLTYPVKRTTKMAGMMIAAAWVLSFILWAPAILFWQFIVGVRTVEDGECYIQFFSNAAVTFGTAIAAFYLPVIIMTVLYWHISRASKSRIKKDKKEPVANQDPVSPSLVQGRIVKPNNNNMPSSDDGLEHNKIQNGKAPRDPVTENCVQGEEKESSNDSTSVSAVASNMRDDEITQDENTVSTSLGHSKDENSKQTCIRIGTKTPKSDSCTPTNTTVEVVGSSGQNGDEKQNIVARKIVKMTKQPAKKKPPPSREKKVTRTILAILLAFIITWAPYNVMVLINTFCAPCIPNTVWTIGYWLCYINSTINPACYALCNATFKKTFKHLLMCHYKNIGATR
Briefly: Compound was evaluated for its ability to displace [3H]- N-methyl-scopolamine ([3H]NMS) binding to cloned CHO cell lines expressing Muscarinic acetylcholine receptor M2. It counts as cell-based.

The target of experiment [8] is Muscarinic acetylcholine receptor. Briefly: In vitro Binding affinity was measured on Muscarinic acetylcholine receptor on rat brain membranes using [3H]oxotremorine-M. Further details: species or system Membrane. Summed up: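 Rat brain homogenate washed by 40000g centrifugation and resuspended in Hepes pH 7.4. Incubated with 1.0 nM (final) [3H]Oxo-M for 30 min at 25 °C. […] Filtered on glass fiber, washed with ice-cold buffer, scintillation counted. IC50 from at least four concentrations in triplicate, Hill equation.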

Experiment [9] deals with Mus musculus. Put plainly: Compound was tested for its ability to induce tremors in mice subcutaneous administration. The format is functional. The following applies: sc. An outline of the steps: as §1
In experiment [10] the target is T2, Muscarinic acetylcholine receptor M1. The experiment is described as §2. The format is cell-based. An outline of the steps: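 Membranes from CHO cells expressing cloned m1 receptor, prepared in 20 mM sodium phosphate pH 7.4 (200g spin, then 40000g for 45 min at 4 °C; stored −80 °C). 23–45 μg protein incubated with [3H]NMS (5 nM as added) and test compound for 2 h. WGA-coated SPA beads added, counted after a further 2 h.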
The source holds these as a separate data set.

The target in experiment [11] is Muscarinic acetylcholine receptor. Put plainly: In vitro Binding affinity was measured against Muscarinic acetylcholine receptor on rat brain membranes using [3H]oxotremorine-M.

Muscarinic acetylcholine receptor M3, sequence (P20309 whole entry): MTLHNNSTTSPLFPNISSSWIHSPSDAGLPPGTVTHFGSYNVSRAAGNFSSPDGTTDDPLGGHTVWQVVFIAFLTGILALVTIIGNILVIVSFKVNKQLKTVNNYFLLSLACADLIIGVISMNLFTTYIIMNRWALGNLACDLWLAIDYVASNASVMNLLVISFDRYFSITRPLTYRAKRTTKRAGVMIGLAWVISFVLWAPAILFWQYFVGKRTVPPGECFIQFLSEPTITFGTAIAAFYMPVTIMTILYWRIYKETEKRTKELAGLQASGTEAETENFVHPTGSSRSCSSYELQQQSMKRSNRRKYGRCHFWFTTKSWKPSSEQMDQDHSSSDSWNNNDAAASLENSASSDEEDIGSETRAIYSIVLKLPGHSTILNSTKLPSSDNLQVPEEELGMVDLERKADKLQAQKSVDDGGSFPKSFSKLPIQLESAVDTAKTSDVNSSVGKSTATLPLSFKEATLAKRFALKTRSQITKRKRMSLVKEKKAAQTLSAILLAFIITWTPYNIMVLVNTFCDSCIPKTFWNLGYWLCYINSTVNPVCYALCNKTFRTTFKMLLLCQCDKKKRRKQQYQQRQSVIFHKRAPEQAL

Consider `CN1CCC2=C(C1)c1nsnc1SC2`, for which the ED50 was 10.4 mg/kg in experiment [1], 13 mg/kg in [2] and > 30 mg/kg in experiment [9]. Besides, the IC50 turned out to be 14.5 µM in experiment [3]; 20.5 µM in experiment [4]; 9.7 µM in [5]; 23 µM in [6]; 2.2 µM in experiment [7]; 0.0278 µM in experiment [8].

With `CSc1nsnc1C1=CCCN(C)C1`, the ED50 in experiment [1] was 4 mg/kg; in experiment [2], 6 mg/kg; in experiment [9], > 10 mg/kg. Further, the 50% inhibitory concentration (IC50) in experiment [3] turned out to be 1.2 µM; in [10], 1.8 µM; in [5], 1.6 µM; in [6], 2.1 µM; in [7], 0.48 µM; in [8], 0.0045 µM.

In the case of `O=C1CCCN1CC#CCN1CCCC1` [OXOTREMORINE], the ED50 in [1] is 0.038 mg/kg; in [2] it was 0.2 mg/kg; in experiment [9], 0.2 mg/kg. Moreover, the IC50 came to 5 µM in experiment [3]; 9 µM in experiment [4]; 17 µM in [5]; 8 µM in [6]; 0.4 µM in [7]; 0.005 µM in [11].

Consider `CSc1nsnc1C1=CCCNC1`, for which the ED50 came to 1.8 mg/kg in [1], 7.4 mg/kg in [2] and 4.5 mg/kg in [9]. This compound showed an IC50 in experiment [8] of 0.0076 µM.

With `COC(=O)C1=CCCN(C)C1` [ARECOLINE], the ED50 in experiment [1] came to 16 mg/kg; in experiment [2], 15 mg/kg; in experiment [9], 15 mg/kg.

Take `CSc1nsnc1C1=C(C)CCN(C)C1`: the ED50 in [1], in [2] and in [9] was > 30 mg/kg each time. Besides, the IC50 is > 100 µM in experiment [3]; > 100 µM in experiment [4]; > 100 µM in experiment [5]; 100 µM in experiment [6]; 100 µM in [7]; > 0.5 µM in [8].

In the case of `c1cc2nsnc2c2c1CCNC2`, the results for the ED50 in experiment [1], in experiment [2] and in experiment [9] were 4.4 mg/kg, 5.1 mg/kg and 6.4 mg/kg, respectively. Besides, the IC50 in [3] is 100 µM; in experiment [4], 100 µM; in [5], 100 µM; in experiment [6] it was 100 µM; in [7], 6.7 µM; in experiment [8], 0.0445 µM.

In the case of `C1Cc2sc3nsnc3c2CN1`, the values for the ED50 in [1], in experiment [2] and in experiment [9] were 4.6 mg/kg, 8.8 mg/kg and 15.8 mg/kg, respectively. Moreover, in experiment [8], the IC50 turned out to be 0.0355 µM.

What is called ED50 is the dose at which the effect has come halfway, by size or by number of responders. In general, IC50 refers to the concentration that inhibits the measured activity by half. Lower therefore signals inhibition by little substance.
